Data as given in ChEMBL document CHEMBL1781963, “Discovery of novel hepatoselective HMG-CoA reductase inhibitors for treating hypercholesterolemia: a bench-to-bedside case study on tissue selective drug distribution” (Bioorg Med Chem Lett, 2011).

Key:
[1] = test system: Plasma; assay: fCmax in human plasma at 5 mg administered as single dose; format: ADME, cell-free
Outline: (§1)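 Phase 1 single ascending oral dose in healthy volunteers, with N per dose group. Total plasma Cmax and AUC(0-∞) were measured. Free-drug exposures were derived from these using plasma protein binding (human plasma fu measured at 0.5 μg/mL).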

[2] = test system: Homo sapiens; assay: Inhibition of HMG-CoA reductase in human assessed as decrease in AUC (0 to 24 hrs) of mevalonate level in plasma at 160 mg administered as single dose relative to control; format: functional
[3] = Terminal half life in human plasma at 20 mg administered as single dose; format: ADME, cell-free; conditions: read-out: beta t1/2 (converted)
[4] = test system: Homo sapiens; assay: Inhibition of HMG-CoA reductase in human assessed as decrease in AUC (0 to 72 hrs) of mevalonate level in plasma at 20 mg administered as single dose relative to control; format: functional
[5] = Cmax in human plasma at 20 mg administered as single dose; format: ADME, organism-based; parameters: dose 20 mg
Outline: (§2)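 Phase 1 single ascending oral dose in healthy volunteers, about 5–6 subjects per dose. Total plasma drug Cmax and AUC(0-∞) were measured. Free-drug exposures were derived using plasma protein binding.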

[6] = Cmax in human plasma at 1 mg administered as single dose; format: ADME, organism-based; parameters: dose 1 mg; outline: as §2
[7] = test system: Plasma; assay: fAUC (0 to infinity) in human plasma at 20 mg administered as single dose; format: ADME, cell-free; outline: as §1
[8] = Cmax in human plasma at 80 mg administered as single dose; format: ADME, organism-based; parameters: dose 80 mg; outline: as §2
[9] = AUC (0 to infinity) in human plasma at 320 mg administered as single dose; format: ADME, cell-free; parameters: dose 320 mg, time infinity; outline: as §2
[10] = test system: Hepatocyte; assay: Inhibition of cholesterol synthesis in rat hepatocytes assessed as reduction of [14C]-cholesterol level using [14C]-acetic acid preincubated for 4 hrs before addition of [14C]-acetic acid by liquid scintillation counting; format: functional, cell-based
Outline: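 Cholesterol synthesis inhibition measured in rat hepatocytes and rat myocyte cell line, giving IC50 for each. Mean ± SEM of n ≥ 2 independent determinations.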

[11] = AUC (0 to infinity) in human plasma at 10 mg administered as single dose; format: ADME, cell-free; parameters: dose 10 mg, time infinity; outline: as §2
[12] = test system: Plasma; assay: fCmax in human plasma at 10 mg administered as single dose; format: ADME, cell-free; outline: as §1
[13] = test system: Homo sapiens; assay: Inhibition of HMG-CoA reductase in human assessed as decrease in AUC (0 to 72 hrs) of mevalonate level in plasma at 240 mg administered as single dose relative to control; format: functional
[14] = test system: Homo sapiens; assay: Inhibition of HMG-CoA reductase in human assessed as decrease in AUC (0 to 72 hrs) of mevalonate level in plasma at 3 mg administered as single dose relative to control; format: functional
[15] = test system: Homo sapiens; assay: Inhibition of HMG-CoA reductase in human assessed as decrease in AUC (0 to 72 hrs) of mevalonate level in plasma at 320 mg administered as single dose relative to control; format: functional

fCmax [1] | half-life [3] | Cmax [5] | Cmax [6] | fAUC [7] | Cmax [8] | AUC(0-inf) [9] | AUC(0-inf) [11] | fCmax [12] | SMILES | inhibition (INH) [2] | inhibition (INH) [4] | IC50 [10] | inhibition (INH) [13] | inhibition (INH) [14] | inhibition (INH) [15]
10 ng/mL | 5.27 h | 740 ng/mL | 33.5 ng/mL | 98.4 ng·h/mL | 4480 ng/mL | – | – | – | Cc1ccc(CNC(=O)c2nn(-c3ccc(F)cc3)c(CC[C@@H](O)C[C@@H](O)CC(=O)O)c2C(C)C)cc1 | -55% | -17% | – | – | – | –
– | – | – | – | – | – | 36 ng·h/mL | 2.71 ng·h/mL | 0.1 ng/mL | O=C([O-])C[C@H](O)C[C@H](O)CCn1c(-c2ccc(F)cc2)nc(C(=O)NCc2cccc(F)c2)c1C1CC1.[Na+] | – | – | 0.1 nM | -30% | -10% | -28%
